Laboratory results from ChEMBL document CHEMBL4715736, “Identification of anticancer agents based on the thieno[2,3-b]pyridine and 1H-pyrazole molecular scaffolds” (2016).

Tests used:
Format in all cases: functional
HOP-92 = assay: Growth inhibition of human HOP-92 cells assessed as cell growth at 0.01 uM incubated for 48 hrs by sulforhodamine B assay relative to control; conditions: read-out: Activity
NCI-H226 [1] = assay: Growth inhibition of human NCI-H226 cells assessed as cell growth at 0.01 uM incubated for 48 hrs by sulforhodamine B assay relative to control; conditions: read-out: Activity
HCT-15 [2] = assay: Growth inhibition of human HCT-15 cells assessed as cell growth at 0.01 uM incubated for 48 hrs by sulforhodamine B assay relative to control; conditions: read-out: Activity
SNB-19 [3] = assay: Growth inhibition of human SNB-19 cells assessed as cell growth at 0.01 uM incubated for 48 hrs by sulforhodamine B assay relative to control; conditions: read-out: Activity
U-251 = assay: Growth inhibition of human U-251 cells assessed as cell growth at 0.01 uM incubated for 48 hrs by sulforhodamine B assay relative to control; conditions: read-out: Activity
SK-MEL-5 [4] = assay: Growth inhibition of human SK-MEL-5 cells assessed as cell growth at 0.01 uM incubated for 48 hrs by sulforhodamine B assay relative to control; conditions: read-out: Activity
NCI/ADR-RES = assay: Growth inhibition of human NCI/ADR-RES cells assessed as cell growth at 0.01 uM incubated for 48 hrs by sulforhodamine B assay relative to control; conditions: read-out: Activity
SK-OV-3 [5] = assay: Growth inhibition of human SK-OV-3 cells assessed as cell growth at 0.01 uM incubated for 48 hrs by sulforhodamine B assay relative to control; conditions: read-out: Activity
PC-3 [6] = assay: Growth inhibition of human PC-3 cells assessed as cell growth at 0.01 uM incubated for 48 hrs by sulforhodamine B assay relative to control; conditions: read-out: Activity
A549 = assay: Growth inhibition of human A549/ATCC cells assessed as cell growth at 0.1 uM incubated for 48 hrs by sulforhodamine B assay relative to control; conditions: read-out: Activity
Procedure, shortened: (§1)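 NCI Developmental Therapeutics Program NCI60 panel. Compounds that were active in the 10 µM one-dose screen went on to dose–response testing. Growth at each concentration is expressed relative to untreated control (100%). GI50 (concentration giving 50% of maximal inhibition of proliferation) and TGI (concentration giving total growth inhibition) were derived from the curves.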

IGROV-1 = assay: Growth inhibition of human IGROV-1 cells assessed as cell growth at 0.1 uM incubated for 48 hrs by sulforhodamine B assay relative to control; conditions: read-out: Activity
OVCAR-3 = assay: Growth inhibition of human OVCAR-3 cells assessed as cell growth at 0.1 uM incubated for 48 hrs by sulforhodamine B assay relative to control; conditions: read-out: Activity
A498 = assay: Growth inhibition of human A498 cells assessed as cell growth at 0.1 uM incubated for 48 hrs by sulforhodamine B assay relative to control; conditions: read-out: Activity; procedure, shortened: as §1
NCI-H226 [7] = assay: Growth inhibition of human NCI-H226 cells assessed as cell growth at 1 uM incubated for 48 hrs by sulforhodamine B assay relative to control; conditions: read-out: Activity
NCI-H322M = assay: Growth inhibition of human NCI-H322M cells assessed as cell growth at 1 uM incubated for 48 hrs by sulforhodamine B assay relative to control; conditions: read-out: Activity
NCI-H522 = assay: Growth inhibition of human NCI-H522 cells assessed as cell growth at 1 uM incubated for 48 hrs by sulforhodamine B assay relative to control; conditions: read-out: Activity
HCT-15 [8] = assay: Growth inhibition of human HCT-15 cells assessed as cell growth at 1 uM incubated for 48 hrs by sulforhodamine B assay relative to control; conditions: read-out: Activity
SK-MEL-28 = assay: Growth inhibition of human SK-MEL-28 cells assessed as cell growth at 1 uM incubated for 48 hrs by sulforhodamine B assay relative to control; conditions: read-out: Activity
SK-MEL-5 [9] = assay: Growth inhibition of human SK-MEL-5 cells assessed as cell growth at 1 uM incubated for 48 hrs by sulforhodamine B assay relative to control; conditions: read-out: Activity
SK-OV-3 [10] = assay: Growth inhibition of human SK-OV-3 cells assessed as cell growth at 1 uM incubated for 48 hrs by sulforhodamine B assay relative to control; conditions: read-out: Activity
786-0 = assay: Growth inhibition of human 786-0 cells assessed as cell growth at 1 uM incubated for 48 hrs by sulforhodamine B assay relative to control; conditions: read-out: Activity; procedure, shortened: as §1
CAKI-1 = assay: Growth inhibition of human CAKI-1 cells assessed as cell growth at 1 uM incubated for 48 hrs by sulforhodamine B assay relative to control; conditions: read-out: Activity; procedure, shortened: as §1
UO-31 = assay: Growth inhibition of human UO-31 cells assessed as cell growth at 1 uM incubated for 48 hrs by sulforhodamine B assay relative to control; conditions: read-out: Activity
T47D [11] = assay: Growth inhibition of human T47D cells assessed as cell growth at 1 uM incubated for 48 hrs by sulforhodamine B assay relative to control; conditions: read-out: Activity
MDA-MB-468 [12] = assay: Growth inhibition of human MDA-MB-468 cells assessed as cell growth at 1 uM incubated for 48 hrs by sulforhodamine B assay relative to control; conditions: read-out: Activity
COLO 205 = assay: Growth inhibition of human COLO 205 cells assessed as cell growth at 100 uM incubated for 48 hrs by sulforhodamine B assay relative to control; conditions: read-out: Activity; procedure, shortened: as §1
SW-620 = assay: Growth inhibition of human SW-620 cells assessed as cell growth at 100 uM incubated for 48 hrs by sulforhodamine B assay relative to control; conditions: read-out: Activity
OVCAR-4 = assay: Growth inhibition of human OVCAR-4 cells assessed as cell growth at 100 uM incubated for 48 hrs by sulforhodamine B assay relative to control; conditions: read-out: Activity
OVCAR-8 = assay: Growth inhibition of human OVCAR-8 cells assessed as cell growth at 100 uM incubated for 48 hrs by sulforhodamine B assay relative to control; conditions: read-out: Activity
SK-OV-3 [13] = assay: Growth inhibition of human SK-OV-3 cells assessed as cell growth at 100 uM incubated for 48 hrs by sulforhodamine B assay relative to control; conditions: read-out: Activity
PC-3 [14] = assay: Growth inhibition of human PC-3 cells assessed as cell growth at 100 uM incubated for 48 hrs by sulforhodamine B assay relative to control; conditions: read-out: Activity
T47D [15] = assay: Growth inhibition of human T47D cells assessed as cell growth at 100 uM incubated for 48 hrs by sulforhodamine B assay relative to control; conditions: read-out: Activity
MDA-MB-468 [16] = assay: Growth inhibition of human MDA-MB-468 cells assessed as cell growth at 100 uM incubated for 48 hrs by sulforhodamine B assay relative to control; conditions: read-out: Activity
NCI-H460 = assay: Growth inhibition of human NCI-H460 cells incubated for 48 hrs by sulforhodamine B assay
Procedure, shortened: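 NCI60 panel at the NCI Developmental Therapeutics Program. Only compounds active in the 10 µM screen went to dose-response testing. GI50, the concentration giving 50% of maximal inhibition of proliferation, and TGI, the concentration giving total growth inhibition, were derived from the dose-response curves.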

SNB-19 [17] = assay: Growth inhibition of human SNB-19 cells incubated for 48 hrs by sulforhodamine B assay
Procedure, shortened: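 NCI DTP 60-line human tumour panel. Dose-response curves were run only for ligands active in the initial 10 µM screen. GI50 (concentration giving 50% of maximal inhibition of proliferation) and TGI (concentration giving total growth inhibition) were derived from these curves.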

| Compound | growth at 0.01 µM (HOP-92) [%] | growth at 0.01 µM (NCI-H226 [1]) [%] | growth at 0.01 µM (HCT-15 [2]) [%] | growth at 0.01 µM (SNB-19 [3]) [%] | growth at 0.01 µM (U-251) [%] | growth at 0.01 µM (SK-MEL-5 [4]) [%] | growth at 0.01 µM (NCI/ADR-RES) [%] | growth at 0.01 µM (SK-OV-3 [5]) [%] | growth at 0.01 µM (PC-3 [6]) [%] | growth at 0.1 µM (A549) [%] | growth at 0.1 µM (IGROV-1) [%] | growth at 0.1 µM (OVCAR-3) [%] | growth at 0.1 µM (A498) [%] | growth at 1 µM (NCI-H226 [7]) [%] | growth at 1 µM (NCI-H322M) [%] | growth at 1 µM (NCI-H522) [%] | growth at 1 µM (HCT-15 [8]) [%] | growth at 1 µM (SK-MEL-28) [%] | growth at 1 µM (SK-MEL-5 [9]) [%] | growth at 1 µM (SK-OV-3 [10]) [%] | further results |
| --- | --- | --- | --- | --- | --- | --- | --- | --- | --- | --- | --- | --- | --- | --- | --- | --- | --- | --- | --- | --- | --- |
| Nc1c(C(=O)Nc2ccccc2)sc2nc3c(cc12)CN(Cc1ccccc1)CC3 | 92 | 98 | 102 | 93 | 98 | 104 | 103 | 97 | 95 | 99 | 98 | 100 | 82 | 92 | 91 | 91 | 94 | 94 | 95 | 96 | growth at 1 µM (786-0): 106%; growth at 1 µM (CAKI-1): 87%; growth at 1 µM (UO-31): 83%; growth at 1 µM (T47D [11]): 83%; growth at 1 µM (MDA-MB-468 [12]): 87%; growth at 100 µM (COLO 205): 23%; growth at 100 µM (SW-620): 23%; growth at 100 µM (OVCAR-4): -19%; growth at 100 µM (OVCAR-8): 18%; growth at 100 µM (SK-OV-3 [13]): 5%; growth at 100 µM (PC-3 [14]): 23%; growth at 100 µM (T47D [15]): 19%; growth at 100 µM (MDA-MB-468 [16]): 22%; GI50 (NCI-H460): 7.51 µM; LC50 (NCI-H460): > 100 µM; TGI (NCI-H460): > 100 µM; GI50 (SNB-19 [17]): 18.3 µM; LC50 (SNB-19 [17]): > 100 µM; TGI (SNB-19 [17]): > 100 µM |
| Cc1cccc(NC(=O)c2sc3nc4c(cc3c2N)C(=O)CCC4)c1 | 87 | 95 | 88 | 94 | 96 | 97 | 98 | 90 | 95 | 78 | 86 | 81 | 32 | 57 | 48 | -35 | 24 | 47 | 16 | 7 | growth at 1 µM (786-0): 30%; growth at 1 µM (CAKI-1): 30%; growth at 1 µM (UO-31): 55%; growth at 1 µM (T47D [11]): 29%; growth at 1 µM (MDA-MB-468 [12]): 5%; growth at 100 µM (COLO 205): -8%; growth at 100 µM (SW-620): 3%; growth at 100 µM (OVCAR-4): -56%; growth at 100 µM (OVCAR-8): -30%; growth at 100 µM (SK-OV-3 [13]): -16%; growth at 100 µM (PC-3 [14]): -26%; growth at 100 µM (T47D [15]): -2%; growth at 100 µM (MDA-MB-468 [16]): 5%; GI50 (NCI-H460): 0.286 µM; LC50 (NCI-H460): > 100 µM; TGI (NCI-H460): ≥ 100 µM; GI50 (SNB-19 [17]): 0.403 µM; LC50 (SNB-19 [17]): > 100 µM; TGI (SNB-19 [17]): > 100 µM |
